Results on 15 compounds are retold here after PubChem BioAssay.

SMILES strings stand for the structures. Calls of active or inactive are those of the source.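 How the source made its calls, unless noted: active means viability at or under a set limit in both replicates, limit being median viability minus 3 SD (cut at about 48% in these data, passing the limit was not always enough); inconclusive means at or under the limit in just one replicate; inactive means at or above the limit in both replicates.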

Test [1] is described as follows: Her2 expression decrease, cell viability multiplex – SKBR3 breast tumor cells, AlphaScreen, ATP viability, primary screen (AID 461;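 active means Her2 level under about 52% in both replicate screens, with viability over 70% of control, limit read from the data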;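 on Her2 level: lower value means less Her2 protein in the cells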;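 on viability: percent of carrier control wells set as 100% viability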). To be noted: SKBR3 Her2 protein level, 18-24 h, measured here: SKBR3 viability, ATP luminescence, at 10 µM. For orientation: In Alpha technology, singlet oxygen from a donor bead excites a nearby acceptor bead.
Test [2] has as its target Receptor tyrosine-protein kinase erbB-2 (Homo sapiens) (UniProt P04626). The test is described as above. To be noted: 18-24 h, at 10 µM, stronger effect = lower value.
Test [3] can be described thus: reduced viability of SK-BR-3 breast cancer cells – cell-based, 24 h, human, pilot screen (AID 572;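 active means viability at or below 10% of carrier control in both of two separate runs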;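 further: compound exposure lasted between 18 and 24 h rather than exactly 24 h; 100% = carrier-treated control wells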). To be noted: SK-BR-3 viability, CellTiter-Glo luminescence, at 10 µM, stronger effect = lower value.
Test [4] can be described thus: HUVEC growth inhibition – cell-based, human, primary screen (AID 575;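 active means viability at or below 30% in both replicate assays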;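 further: 100% = median of untreated cell wells with 0.1% DMSO on each plate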). The following applies: HUVEC proliferation, CellTiter-Glo luminescence, 72 h; at 10 µM; stronger effect = lower value. An outline of the steps:
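Test system: primary human umbilical vein endothelial cells; medium: endothelial basal medium with 2% FBS plus growth supplements; dosing: 10 µM compound only; times: 72 h treatment at 37 °C; signal: CTG luminescence; read-out: % viability relative to median vehicle-well signal on each plate; control set: vehicle and MePR control wells; plate: 384-well, collagen-coated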

Test [5] can be described thus: H69AR cell proliferation blockers – human, duplicate replicates, primary screen (AID 580).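 Further: 100% = mean luminescence of untreated wells and 0% = no signal.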 To be noted: H69AR lung tumor cells viability, ATP luminescence, 72 h; at 10 µM; stronger effect = lower value.
A short description of test [6]: MRP1 drug-resistance reversers in H69AR cells – cell-based, doxorubicin co-treatment, pilot screen (AID 601;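 active means viability loss from added drug above about 55%, and viability with drug at most 40%, in both replicates, limit read from the data, passing the limit was not always enough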). To be noted: CellTiter-Glo, 72 h, at 10 µM; for differential viability (reversal): stronger effect = higher value.
Test [7] is described as follows: yeast transport mutant growth inhibition pilot in 384-well plates, post-Golgi transport modulator project (AID 636; in the data active means inhibition above about 31%). To be noted: absorbance 615 nm, about 18 h, stronger effect = higher value.
The nature of test [8]: growth suppression of yeast trafficking mutant, preliminary HTS, modulators of trafficking downstream of Golgi apparatus project, 1536-format plate, OD 615 nm (AID 637; in the data active means inhibition above about 30%). The following applies: yeast transport mutant growth, absorbance 615 nm, 18 h; stronger effect = higher value.
[9] abbreviates: H69AR cells + 2 uM doxorubicin, measured here: viability with 2 uM doxorubicin, stronger effect = lower value.
The mark [10] stands for this setting: H69AR cells, compound alone cytotoxicity.

As usually defined, the viability is a read-out of living cells in per cent, often relative to untreated cells. What is called inhibition is the drop in the measured response relative to a control, in per cent.

Receptor tyrosine-protein kinase erbB-2 (Homo sapiens), sequence (P04626 whole entry, looked up): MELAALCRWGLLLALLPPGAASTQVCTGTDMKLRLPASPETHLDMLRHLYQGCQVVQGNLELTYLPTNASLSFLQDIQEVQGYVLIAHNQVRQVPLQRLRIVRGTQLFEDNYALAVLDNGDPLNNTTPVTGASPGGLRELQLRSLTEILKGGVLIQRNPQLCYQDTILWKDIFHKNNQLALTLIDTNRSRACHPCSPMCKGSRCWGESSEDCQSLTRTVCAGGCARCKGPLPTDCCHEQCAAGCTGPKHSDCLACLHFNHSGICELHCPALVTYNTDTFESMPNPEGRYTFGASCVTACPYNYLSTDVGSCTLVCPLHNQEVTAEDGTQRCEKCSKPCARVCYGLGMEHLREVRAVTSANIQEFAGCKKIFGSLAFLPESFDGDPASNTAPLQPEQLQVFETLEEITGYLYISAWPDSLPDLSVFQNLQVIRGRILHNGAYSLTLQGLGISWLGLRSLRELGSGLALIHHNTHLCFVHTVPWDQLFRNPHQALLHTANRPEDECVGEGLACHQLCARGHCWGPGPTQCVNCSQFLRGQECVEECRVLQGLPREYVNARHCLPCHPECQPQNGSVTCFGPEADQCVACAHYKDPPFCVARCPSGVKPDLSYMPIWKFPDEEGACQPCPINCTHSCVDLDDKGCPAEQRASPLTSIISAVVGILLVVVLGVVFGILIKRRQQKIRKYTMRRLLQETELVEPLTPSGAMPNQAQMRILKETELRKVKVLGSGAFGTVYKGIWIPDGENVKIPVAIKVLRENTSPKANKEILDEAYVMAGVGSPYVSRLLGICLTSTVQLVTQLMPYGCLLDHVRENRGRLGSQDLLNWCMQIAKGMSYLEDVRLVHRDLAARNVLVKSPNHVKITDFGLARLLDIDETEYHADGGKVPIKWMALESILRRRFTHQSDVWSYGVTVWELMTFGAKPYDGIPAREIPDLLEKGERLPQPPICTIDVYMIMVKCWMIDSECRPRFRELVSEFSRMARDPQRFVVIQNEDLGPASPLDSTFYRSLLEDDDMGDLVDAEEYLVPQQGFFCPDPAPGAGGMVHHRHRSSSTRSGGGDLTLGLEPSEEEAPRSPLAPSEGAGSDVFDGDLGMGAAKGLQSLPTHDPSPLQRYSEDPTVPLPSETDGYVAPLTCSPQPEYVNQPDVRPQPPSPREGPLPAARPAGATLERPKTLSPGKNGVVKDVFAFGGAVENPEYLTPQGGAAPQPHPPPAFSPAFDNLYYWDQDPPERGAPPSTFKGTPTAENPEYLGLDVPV

On to `CC(C)COC(=O)C(C#N)c1nc2ccccc2nc1N1CCN(Cc2ccccc2)CC1` (stereo not given), for which the viability in test [1] is 76%; in test [3], 76% (inactive); in test [4], 64.7% (inactive); in test [5], 74.7% (inactive); in test [6] (setting [9]), 80.6%; in test [6] (setting [10]), 74.7%. In addition, the Her2 level in test [2] was 85.5% (inactive). The differential viability (reversal) in test [6] (H69AR cells + 2 uM doxorubicin) is -5.91% (inactive). Further, the figures for the inhibition in test [7] and in test [8] were -4.53% (inactive) and 14.3% (inactive), respectively.

Turning to `CN(CC(O)COCc1cccs1)C1CCCCC1` (stereo not given), the viability was 93.5% in test [1]; 93.5% (inactive) in test [3]; 93.2% (inactive) in test [4]; 106% (inactive) in test [5]; 95.4% in test [6] (setting [9]); 106% in test [6] (setting [10]). The Her2 level in test [2] is 90% (inactive). Further, in test [6] (H69AR cells + 2 uM doxorubicin), the differential viability (reversal) is 10.9% (inactive). For the same compound, the results for the inhibition in test [7] and in test [8] were -3.47% (inactive) and 5.57% (inactive), respectively.

In the case of `CC1CCN(c2oc(-c3cccc4ccccc34)nc2C#N)CC1`, the viability in test [1] is 104%; in test [3], 104% (inactive); in test [4] it was 81.7% (inactive); in test [5], 91.7% (inactive); in test [6] (setting [9]) it was 82.3%; in test [6] (setting [10]), 91.7%. Besides, in test [2], the Her2 level was 72.5% (inactive). The differential viability (reversal) in test [6] (H69AR cells + 2 uM doxorubicin) was 9.42% (inactive). Further, the inhibition was -5.53% (inactive) in test [7] and -7.33% (inactive) in test [8].

Regarding `CCN(CC)S(=O)(=O)c1ccc(C(=O)N2CCN=C2SCc2cccnc2)cc1`, the viability was 82.5% in test [1]; 82.5% (inactive) in test [3]; 79.7% (inactive) in test [4]; 84.5% (inactive) in test [5]; 88.5% in test [6] (setting [9]); 84.5% in test [6] (setting [10]). For the same compound, in test [2], the Her2 level is 95.5% (inactive). Also, the differential viability (reversal) in test [6] (H69AR cells + 2 uM doxorubicin) is -3.98% (inactive). Besides, the inhibition in test [7] was -3.38% (inactive); in test [8] it was -3.02% (inactive).

With `CCOC(=O)c1c(C)n(C)c2ccc(O)c(S(=O)(=O)c3ccccc3)c12`, the viability was 91.5% in test [1]; 91.5% (inactive) in test [3]; 103% (inactive) in test [4]; 87.9% (inactive) in test [5]; 88.9% in test [6] (setting [9]); 87.9% in test [6] (setting [10]). Moreover, the Her2 level in test [2] was 80.5% (inactive). Also, in test [6] (H69AR cells + 2 uM doxorubicin), the differential viability (reversal) is -1.07% (inactive). In addition, the inhibition in test [7] is -6.4% (inactive); in test [8], -1.31% (inactive).

In the case of `CCOC(=O)c1cccc(NC(=O)C2CCN(S(=O)(=O)c3cccs3)CC2)c1`, the viability in test [1] is 75.5%; in test [3], 75.5% (inactive); in test [4], 60.7% (inactive); in test [5] it was 65% (inactive); in test [6] (setting [9]), 72.9%; in test [6] (setting [10]) it was 65%. Further, the Her2 level in test [2] is 96% (inactive). Besides, in test [6] (H69AR cells + 2 uM doxorubicin), the differential viability (reversal) was -7.91% (inactive). For the same compound, the inhibition is -5.58% (inactive) in test [7] and -3.81% (inactive) in test [8].

With `CO/C([O-])=N/c1c[n+](-c2ccc(C)cc2)no1`, the viability in test [1] is 100%; in test [3], 100% (inactive); in test [4] it was 109% (inactive); in test [5], 90.5% (inactive); in test [6] (setting [9]), 91.3%; in test [6] (setting [10]), 90.5%. In test [2], the Her2 level was 92.5% (inactive). Also, the differential viability (reversal) in test [6] (H69AR cells + 2 uM doxorubicin) is -0.875% (inactive). For the same compound, the values for the inhibition in test [7] and in test [8] were -6.49% (inactive) and 7.38% (inactive), respectively.

For the compound `Cc1nc2sc(C(c3cccc(F)c3)N3CCC(C)CC3)c(O)n2n1` (stereo not given), the viability was 88% in test [1]; 88% (inactive) in test [3]; 101% (inactive) in test [4]; 96.3% (inactive) in test [5]; 86.7% in test [6] (setting [9]); 96.3% in test [6] (setting [10]). For the same compound, in test [2], the Her2 level was 77% (inactive). For the same compound, the differential viability (reversal) in test [6] (H69AR cells + 2 uM doxorubicin) was 9.65% (inactive). The inhibition was -6.71% (inactive) in test [7] and 1.75% (inactive) in test [8].

As to `CCOc1ccccc1C1CC(=O)Nc2cc3c(cc21)OCO3` (stereo not given), the viability in test [1] was 110%; in test [3], 110% (inactive); in test [4], 31% (inactive); in test [5], 23.7% (active); in test [6] (setting [9]), 60.9%; in test [6] (setting [10]) it was 23.7%. Also, the Her2 level in test [2] was 83.5% (inactive). In test [6] (H69AR cells + 2 uM doxorubicin), the differential viability (reversal) is -37.2% (inactive). The results for the inhibition in test [7] and in test [8] were -4.61% (inactive) and 8.17% (inactive), respectively.

For `O=C(OCc1cccs1)c1ccccc1NS(=O)(=O)c1ccc2c(c1)OCCO2`, the viability in test [1] was 91.5%; in test [3] it was 91.5% (inactive); in test [4], 121% (inactive); in test [5] it was 102% (inactive); in test [6] (setting [9]) it was 86.7%; in test [6] (setting [10]), 102%. Further, in test [2], the Her2 level was 94% (inactive). Further, the differential viability (reversal) in test [6] (H69AR cells + 2 uM doxorubicin) was 15.6% (inactive). Moreover, the inhibition in test [7] was -3.95% (inactive); in test [8], 5.74% (inactive).

Take `CC(=O)N1CCc2cc(S(=O)(=O)CCC(=O)N3CCN(C(=O)c4ccco4)CC3)ccc21`: the viability in test [1] was 99%; in test [3] it was 99% (inactive); in test [4], 104% (inactive); in test [5], 98.2% (inactive); in test [6] (setting [9]), 88.1%; in test [6] (setting [10]), 98.2%. For the same compound, the Her2 level in test [2] is 88.5% (inactive). The differential viability (reversal) in test [6] (H69AR cells + 2 uM doxorubicin) was 10.1% (inactive). Further, the inhibition was -5.47% (inactive) in test [7] and 2.95% (inactive) in test [8].

As for `COCCN(CCOC)C(=O)c1sc2nc(-c3ccccc3)cn2c1C`, the viability in test [1] was 93%; in test [3], 93% (inactive); in test [4], 82.4% (inactive); in test [5] it was 93.1% (inactive); in test [6] (setting [9]) it was 82.7%; in test [6] (setting [10]), 93.1%. For the same compound, the Her2 level in test [2] is 78% (inactive). Besides, the differential viability (reversal) in test [6] (H69AR cells + 2 uM doxorubicin) was 10.4% (inactive). The inhibition in test [7] was -3.82% (inactive); in test [8] it was -5% (inactive).

Consider `Cc1ccnc(NS(=O)(=O)c2ccc(NC(=O)Cc3cccs3)cc2)n1`, for which the viability was 94.5% in test [1]; 94.5% (inactive) in test [3]; 87.6% (inactive) in test [4]; 100% (inactive) in test [5]; 91.9% in test [6] (setting [9]); 100% in test [6] (setting [10]). The Her2 level in test [2] is 111% (inactive). Besides, the differential viability (reversal) in test [6] (H69AR cells + 2 uM doxorubicin) is 8.61% (inactive). The values for the inhibition in test [7] and in test [8] were 2.84% (inactive) and -2.79% (inactive), respectively.

`Cc1ccc(S(=O)(=O)CC2CSc3nnc(C)c(=O)n32)cc1` (stereo not given): the viability in test [1] is 136%; in test [3], 136% (inactive); in test [4], 125% (inactive); in test [5], 88% (inactive); in test [6] (setting [9]) it was 85.4%; in test [6] (setting [10]) it was 88%. Also, in test [2], the Her2 level is 112% (inactive). The differential viability (reversal) in test [6] (H69AR cells + 2 uM doxorubicin) is 2.67% (inactive). In addition, the inhibition was -5.26% (inactive) in test [7] and 1.17% (inactive) in test [8].

On to `CC(C)Oc1cccc(-c2cc(C(=O)N3CCN(S(C)(=O)=O)CC3)c3ccccc3n2)c1`, for which the viability in test [1] was 90.5%; in test [3] it was 90.5% (inactive); in test [4], 64% (inactive); in test [5], 65.7% (inactive); in test [6] (setting [9]), 75.4%; in test [6] (setting [10]) it was 65.7%. Moreover, the Her2 level in test [2] is 94% (inactive). The differential viability (reversal) in test [6] (H69AR cells + 2 uM doxorubicin) is -9.72% (inactive). Besides, the results for the inhibition in test [7] and in test [8] were -1.84% (inactive) and -6.03% (inactive), respectively.
